Measurements collected from several papers.
Protocols differ between the studies behind these lines.
Target: Protein kinase C eta type (PRKCH, Homo sapiens, UniProt P24723)

Cc1cnc(Nc2ccc(C(=O)N3CCC(N4CCCC4)CC3)cc2)nc1-c1cc2ccccc2s1  remaining binding (binding, competition with immobilised ligand; 1 µM): 15%
CN(c1nccc(-c2cnn3ncccc23)n1)C1CC1  remaining binding (binding; 1 µM): 100%
O=C(c1ccc(Nc2nccc(-c3cc4ccccc4s3)n2)cc1)N1CCC(N2CCCC2)CC1  remaining binding (binding, competition with immobilised ligand; 1 µM): 74%
CCS(=O)(=O)c1cc2cc(C[C@@](O)(CC(C)(C)c3ccc(F)cc3C(N)=O)C(F)(F)F)[nH]c2cn1  remaining binding (cell-free assay, competition with immobilised ligand; 1 µM): 100%
c1cncc(-c2cccc(Nc3nccc(NC4CCCCC4)n3)c2)c1  remaining binding (binding, competition with immobilised ligand; 10 µM): 73%
CNC(=O)Nc1ccc2c(c1)CC[C@@]21OC(=O)N(CC(=O)N(Cc2ccc(F)cc2)[C@@H](C)C(F)(F)F)C1=O  remaining binding (cell-free assay, competition with immobilised ligand; 1 µM): 93%
O=C(NCC1CCOCC1)c1n[nH]cc1NC(=O)c1c(F)cccc1F  remaining binding (binding, competition with immobilised ligand; 1 µM): 92%
CNC(=O)[C@@H]1CC[C@@H](n2c(-c3ccc4cnccc4c3)nc3ccc(C(=O)NCc4cccc(C(N)=O)c4)cc32)C1  remaining binding (binding, competition with immobilised ligand; 1 µM): 100%
CN(C)c1ncc(F)c(-c2cnn3ncccc23)n1  remaining binding (binding; 1 µM): 100%
CCCCN(CCCC)C(=O)CN1C[C@H](c2cc(OC)c3c(c2)OCO3)[C@@H](C(=O)O)[C@@H]1CC(C)(C)CCC  remaining binding (cell-free assay, competition with immobilised ligand; 1 µM): 100%
C[C@@H](c1ccc(-n2cnc3c(N)ncnc32)cc1)N1CCc2nn(C)c(Cc3ccccc3)c2C1=O  remaining binding (binding, competition with immobilised ligand; 0.1 µM): 100%
N[C@@H]1CCN(c2nccc(-c3cnn4ncccc34)n2)C1  remaining binding (binding; 1 µM): 100%
C[C@H](c1ccnc(Nc2nc3ccc(-c4cc(N(C)C)ncn4)cc3[nH]2)c1)N1CCN(C(=O)CC(F)(F)F)CC1  remaining binding (cell-free assay, competition with immobilised ligand; 0.1 µM): 84%
O=C(c1ccc(Nc2ncc(Cl)c(-c3cc4ccccc4s3)n2)cc1)N1CCC(N2CCCC2)CC1  remaining binding (binding, competition with immobilised ligand; 1 µM): 12%
COc1ccnn2ncc(-c3ccnc(N(C)C)n3)c12  remaining binding (binding; 1 µM): 92%
COc1ncc2cc3ccccc3nc2c1C#N  remaining binding (cell-free assay, competition with immobilised ligand; 5 µM): 90%
F[C@@H]1CCN(c2nccc(-c3cnn4ncccc34)n2)C1  remaining binding (binding; 1 µM): 100%
CN(C)c1ncnc(-c2ccc3nc(Nc4cc(CN5CCN(C(=O)CC(F)(F)F)CC5)ccn4)[nH]c3c2)c1Cl  remaining binding (cell-free assay, competition with immobilised ligand; 1 µM): 100%
CN(CCCC(F)(F)F)c1nccc(-c2cnn3ncccc23)n1  remaining binding (binding; 1 µM): 89%
Cn1nc(C(=O)NCc2ccc(C(=O)O)cc2)cc1-c1ccc2[nH]ccc2c1  remaining binding (cell-free assay, competition with immobilised ligand; 0.1 µM): 84%
CN(C)c1nccc(-c2cnn3ncccc23)n1  remaining binding (binding; 1 µM): 100%
C=CC(=O)N1CCC(C(=O)NCC(=O)N2CCN(c3nc(-c4cnc(N)nc4C(F)F)nc(N4CCOCC4)n3)CC2)CC1  remaining binding (binding, competition with immobilised ligand; 1 µM): 100%
